{"data": "Experimental data from different studies", "read-out": "DPPH scavenging"}
{"SMILES": "Cc1ccc(Cl)cc1NC(=O)Cc1c[nH]c2ccccc12", "IC50": "1620 nM"}
{"SMILES": "O=C(O)c1cc(O)c(O)c(O)c1", "assay": "absorbance", "IC50": "36700 nM"}
{"SMILES": "CCCCOc1ccc(NC(=O)Cc2c[nH]c3ccccc23)cc1", "IC50": "2420 nM"}
{"SMILES": "O=c1c(O[C@@H]2O[C@H](CO)[C@@H](O)[C@H](O)[C@H]2O)c(-c2ccc(O)c(O)c2)oc2cc(O)cc(O)c12", "assay": "absorbance", "IC50": "90500 nM"}
{"SMILES": "O=C(Cc1c[nH]c2ccccc12)Nc1ccc(F)cc1F", "IC50": "1710 nM"}
{"SMILES": "COc1cc(C=Cc2cc(-c3ccc(N(C)C)cc3)nc(O)n2)ccc1O", "IC50": "32.5 µg/mL"}
{"SMILES": "O=C1O[C@H]([C@@H](O)CO)C(O)=C1O", "assay": "absorbance", "IC50": "141000 nM"}
{"SMILES": "Cc1ccc(C)c(NC(=O)Cc2c[nH]c3ccccc23)c1", "IC50": "1790 nM"}
{"SMILES": "CCOC(=O)c1cc(O)c(O)c(O)c1", "assay": "absorbance", "IC50": "43400 nM"}
{"SMILES": "COc1cc(C(CC(=O)c2ccc(Cl)cc2)NCCc2ccc(O)c(O)c2)ccc1O (stereo not drawn)", "IC50": "15.3 µg/mL"}
{"SMILES": "O=C(Cc1c[nH]c2ccccc12)Nc1ccccc1", "IC50": "2360 nM"}
{"SMILES": "Cc1c(C)c2c(c(C)c1O)CCC(C)(C(=O)O)O2 (stereo not drawn)", "assay": "absorbance", "IC50": "7.06 µg/mL"}
{"SMILES": "O=C1O[C@H]([C@@H](O)CO)C(O)=C1O", "IC50": "4960 nM"}
{"SMILES": "COc1cc(C(CC(=O)c2ccc([N+](=O)[O-])cc2)NCCc2ccc(O)c(O)c2)ccc1O (stereo not drawn)", "IC50": "14.6 µg/mL"}
{"SMILES": "COc1ccc(-c2nc3cc(C)c(C)cc3[nH]2)cc1OCc1ccccc1", "assay": "absorbance", "IC50": "1820 nM"}
{"SMILES": "CCCCCCCCOc1ccc(NC(=O)Cc2c[nH]c3ccccc23)cc1", "IC50": "2450 nM"}
{"SMILES": "COc1cc(C=Cc2cc(-c3ccccc3)nc(O)n2)ccc1O", "IC50": "24 µg/mL"}
{"SMILES": "COc1ccc(-c2nc3cc(Cl)ccc3[nH]2)cc1OCc1ccccc1", "assay": "absorbance", "IC50": "2760 nM"}
{"SMILES": "COc1cc(C(CC(=O)c2ccc(C(C)(C)C)cc2)NCCc2ccc(O)c(O)c2)ccc1O (stereo not drawn)", "IC50": "15.6 µg/mL"}
{"SMILES": "Cc1ccc(NC(=O)Cc2c[nH]c3ccccc23)c(C)c1", "IC50": "2670 nM"}
{"SMILES": "COc1ccc(-c2nc3cc(F)ccc3[nH]2)cc1OCc1ccccc1", "assay": "absorbance", "IC50": "2580 nM"}
